LYPLA1 counter – LYPLA1 (human) inhibition in PME1 counter-screen; inhibition, % at 5.9 µM; O75608; hit rate 0.16% among 320,000; recombinant LYPLA1, FP-Rh probe fluorescence polarization;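 active = inhibition above the mean of all tested compounds plus 3 SD, set per campaign, cut at about 14% in these data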;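 note: inhibitors block serine hydrolase probe labeling of LYPLA1 so polarization falls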
RBBP9 inhibitor – blocks human serine hydrolase RBBP9; recombinant RBBP9, FP-Rh probe fluorescence polarization; hit rate 0.2% among 220,000; AID 1515; O75884; inhibition, % at 7.94 µM;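 active = inhibition above the campaign mean of all tested compounds plus 3 SD, cut at about 14% in these data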
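Controls: DMSO-treated enzyme wells and wells lacking RBBP9 | Material: RBBP9 protein | Technique: Fluorescence polarization | Replication: Single well per compound, no replicates | Buffer or medium: Tris-NaCl-Pluronic buffer, pH 8.0 | Timing: 30 min compound preincubation, 45 min probe labeling, 25 °C | Read-out basis: Percent inhibition from mP, scaled between DMSO and no-protein wells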
LYPLA2 counter – blocks human lysophospholipase 2, a PME1 counter-screen; AID 2177; recombinant LYPLA2, FP-Rh probe fluorescence polarization; inhibition, % at 5.9 µM; hit rate 0.38% among 320,000;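 active = inhibition above the screen-wide mean plus 3 SD, limit set per campaign, cut at about 26% in these data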
Fam108B inh – blocks mouse Fam108B hydrolase in RBBP9 counter-screen. recombinant Fam108B, FP-Rh probe fluorescence polarization. hit rate 0.33% among 300,000. inhibition, % at 9.51 µM;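 active = inhibition above the screen mean inhibition plus 3 SD, computed separately per campaign, cut at about 18% in these data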;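 note: inhibitors lower polarization as less probe binds the enzyme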
PME-1 inh – blocks human protein phosphatase methylesterase 1; Q9Y570; recombinant PME-1, FP-Rh probe fluorescence polarization; inhibition, % at 5.9 µM; hit rate 0.53% among 320,000;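 active = inhibition above the campaign mean of all compounds plus 3 SD, cut at about 26% in these data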;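 note: competitive labeling of PME-1 active site by serine hydrolase directed probe; inhibitors block probe labeling so polarization falls and inhibition rises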
Target sequence (Q9Y570 whole entry, looked up): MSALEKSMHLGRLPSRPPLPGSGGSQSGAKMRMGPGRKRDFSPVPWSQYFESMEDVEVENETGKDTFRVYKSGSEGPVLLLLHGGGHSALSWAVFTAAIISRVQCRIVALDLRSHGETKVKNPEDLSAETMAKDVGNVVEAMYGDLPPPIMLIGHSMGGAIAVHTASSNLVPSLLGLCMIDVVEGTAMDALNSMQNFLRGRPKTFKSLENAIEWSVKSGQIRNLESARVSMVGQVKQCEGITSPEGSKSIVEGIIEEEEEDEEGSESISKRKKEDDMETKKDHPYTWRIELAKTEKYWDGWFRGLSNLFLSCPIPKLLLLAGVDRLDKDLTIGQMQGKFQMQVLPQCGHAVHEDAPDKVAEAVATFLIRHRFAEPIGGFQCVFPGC
Large screens that a line does not name were inactive. The list is not random: actives were taken first. Their share in the collection is about 0.99%.

COc1ccc(C(=O)c2ccc(OC)c3cccc(O)c23)cc1OC	none
O=C(CCC(=O)NC1CCCCC1)N/N=C/c1ccncc1	none
COc1ccc(OC)c(NS(=O)(=O)c2ccc(NC(=O)c3ccc(NS(C)(=O)=O)cc3)cc2)c1	none
O=C(N/N=C/c1c[nH]c2ccccc12)c1cc(-c2ccc3ccccc3c2)n[nH]1	PME-1 inh 29
COc1ccc2c3c(cccc13)NN=C2C	RBBP9 inhibitor 15 (no result: LYPLA1 counter, LYPLA2 counter, Fam108B inh, PME-1 inh)
COc1cc(OC)c(NC(=S)Nc2cc(Cl)cc(Cl)c2)cc1Cl	Fam108B inh 21
Cc1ccc(Nc2nc(-c3ccc(S(=O)(=O)N4CCCC4)cc3)cs2)cc1C	none
CCN(Cc1ccccc1)C(=O)CCS(=O)(=O)c1ccc2c(c1)CCN2C(C)=O	none (no result: RBBP9 inhibitor)
O=C(N/N=C/c1c(Cl)[nH]c2ccccc12)c1ccc2c(c1)OCCO2	PME-1 inh 29
CC1(C)C(c2ccccc2)=NC(c2ccc(Br)cc2)N1O (stereo not drawn)	none
Oc1c(Br)cc(Br)cc1CNc1cnc2ccccc2c1	PME-1 inh 46 (no result: RBBP9 inhibitor)
CCOc1cc(CNc2ccc(O)cc2)ccc1OCc1ccc(Cl)cc1Cl	PME-1 inh 29
COc1cc(/C=N/NC(=O)c2cc(C34CC5CC(CC(C5)C3)C4)[nH]n2)ccc1O	Fam108B inh 21
C/C(=N\NC(=O)CCc1ccccc1)C1C(=O)c2ccccc2C1=O	none
O=C(NCCCO)Nc1ccc2nc(-c3ccco3)c(-c3ccco3)nc2c1	Fam108B inh 52
O=C(N/N=C/c1c[nH]c2ccccc12)C1CC1(c1ccccc1)c1ccccc1 (stereo not drawn)	PME-1 inh 31
COc1cc2c(cc1OC)CN(C(=O)c1ccc3[nH]c(C)c(C)c3c1)CC2	PME-1 inh 38 (no result: RBBP9 inhibitor)
CCS(=O)(=O)Nc1cccc(C2=NN(S(=O)(=O)CC)C(c3cccs3)C2)c1 (stereo not drawn)	none (no result: RBBP9 inhibitor)
COc1ccc(S(=O)(=O)N2CCC(NC(=O)c3cccnc3)CC2)cc1	none (no result: RBBP9 inhibitor)
O=C(N=Nc1c(O)[nH]c2ccccc12)c1cccs1	PME-1 inh 28
COCCNC(=S)NCCc1ccc(Cl)cc1Cl	none
CCCn1c(CCC(=O)Nc2ccccc2Cc2ccccc2)nc2cc(S(=O)(=O)N3CCOCC3)ccc21	PME-1 inh 37
COc1ccccc1NC(=O)C1CCN(S(=O)(=O)c2ccc3c(c2)NC(=O)C(C)S3)CC1 (stereo not drawn)	none (no result: RBBP9 inhibitor)
C/C(CCc1ccc2c(c1)OCO2)=N\N=C1\NC(=O)CC(C(=O)Nc2ccccc2F)S1 (stereo not drawn)	none
COc1cc(/C=N/NC(=O)c2ccc3c(c2)OCCO3)c(Br)c(Br)c1O	PME-1 inh 45 (no result: RBBP9 inhibitor)
Cc1ccc(-n2nc(CN3CCOCC3)c(-c3ccccc3)c2N)c(C)c1	none
CO/N=C/c1ccc(N2CCOCC2)c([N+](=O)[O-])c1	none
Cc1ccc2nsnc2c1NS(=O)(=O)c1c(C)ccc2nsnc12	PME-1 inh 31
Cc1ccc(N=Cc2nc(/C=C/c3cccc([N+](=O)[O-])c3)oc2O)cc1	PME-1 inh 27
CCOC(=O)c1cnc(SCC(=O)Nc2cc(C(F)(F)F)ccc2N2CCOCC2)nc1N	none
O=C(CC1C(=O)NCCN1Cc1ccc(F)cc1)NCCCn1cccn1 (stereo not drawn)	none
CC1=NN(c2ccccc2)C(=O)/C1=C\c1c(C)[nH]n(-c2ccccc2)c1=O	none
COc1ccccc1NC(=O)CCC(=O)Nc1nnc(C(F)(F)F)s1	PME-1 inh 89
CCOC(=O)C1CCN(C2=NC(=O)/C(=C/c3ccc(OC)c(OC)c3)S2)CC1	none (no result: RBBP9 inhibitor)
O=C(Nc1ccc(Br)c2ccccc12)c1ccc2ccccc2c1O	Fam108B inh 39
COCCN1CCC(CNCc2cn(-c3cc(C)ccc3C)nc2-c2ccccc2)C1 (stereo not drawn)	none
Cc1ccc2nc(=O)c(NNc3ccccc3)cnc2c1	PME-1 inh 41
COc1ccccc1CNC(=O)CSc1ccc(-c2cccc([N+](=O)[O-])c2)nn1	none
O=C(Cc1ccc([N+](=O)[O-])cc1)N1N=C(C2CC2)CC1(O)C(F)(F)F (stereo not drawn)	none
CCOc1ccc(NC(=S)Nc2cc(OC)c(Cl)cc2OC)cc1	none
Cn1ccnc1C(O)c1ccccc1 (stereo not drawn)	none
O=C(N/N=C/c1c[nH]c2ccccc12)c1cc(-c2cccc3ccccc23)n[nH]1	PME-1 inh 28
N#CCCN1CCN(C2=NC(=O)/C(=C\c3cccs3)S2)CC1	LYPLA2 counter 29
Cc1cccc(Oc2cc(N)cc([N+](=O)[O-])c2)c1	LYPLA2 counter 31
CCn1c(=O)c(C(=O)CN2CC(C)OC(C)C2)c(N)n(Cc2ccccc2)c1=O (stereo not drawn)	none
